The IC50 is the concentration needed to halve the response being measured. By ΔTm is commonly meant the change in melting temperature against a reference sample.

Active and inactive are the calls of the source. The rule behind the calls is not given here.

These results are taken from ChEMBL document CHEMBL3826876, “Toward the Development of Specific G-Quadruplex Binders: Synthesis, Biophysical, and Biological Studies of New Hydrazone Derivatives” (J Med Chem, 2016).

Data set [1] deals with U2OS. As to the kind of experiment: Cytotoxicity against human U2OS cells assessed as cell killing after 1 hr by MTT assay. The class given is functional, cell-based. The procedure, abridged:
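U2OS and HCT116 in DMEM with 10% FBS, 1% L-glutamine, seeded at 40000 cells/ml; 24 h later exposed for 1 h or 24 h, then drug-free medium 1-2 days. MTT 1 h at 37 °C, DMSO solubilisation, absorbance 595 nm. IC50 by linear regression; two independent experiments in triplicate, mean ± SE.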
For orientation: Formazan colour is commonly taken as a measure of viable cells.

Data set [2] can be described thus: Binding affinity to synthetic telomere 26 G-quadruplex DNA assessed as change in melting temperature at 4 mol equiv in presence of 100 mM KCl buffer by circular dichroism spectroscopic analysis. The procedure, abridged: (§1)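 CD melting, 20-100 °C at 1 °C/min, signal at 264 (parallel), 290 (antiparallel) or 280 nm (duplex). G4 DNA 10 µM or duplex 15 µM, folded by heating at 90 °C 5 min and slow cooling, in 10 mM potassium phosphate (c-kit1, Tel23, Tel26) or lithium phosphate (Tel23-p, ds12) pH 7.0 with 100 mM KCl. Ligand 4 equiv; Tm by curve fit, ΔTm vs DNA alone; duplicate average.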

Data set [3] can be described thus: Binding affinity to 5'-FAM/3'-TAMRA labeled c-KIT2 G-quadruplex DNA (unknown origin) assessed as change in melting temperature at 4:1 ligand:DNA ratio in presence of 20 mM KCl buffer by FRET assay. In short, it runs like this:
(§2)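 FRET melting of FAM/TAMRA-labelled G4 oligos (400 nM, annealed 85 °C 10 min) with ligand at 4 equiv, same buffers as CD (20 mM KCl for c-kit2 and c-myc; 100 mM KCl for telomeric parallel form, annealed at high concentration). Excitation 450-495 nm, emission 515-545 nm, read every 0.5 °C over 30-100 °C; ΔTm by curve fit; duplicate runs averaged.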

Data set [4] relates to U2OS. As to the kind of experiment: Cytotoxicity against human U2OS cells assessed as cell death after 24 hrs by microscopic analysis. The class given is cell-based.
Data set [5] in a line: Binding affinity to 5' and 3'-terminal G-tetrads of synthetic c-KIT2 G12T/G21T double mutant parallel G-quadruplex DNA in presence of 20 mM KCl solution by NMR spectroscopic analysis. In short, it runs like this: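 1H NMR titration at 25 °C, 700 MHz, water-suppressed 1D spectra; DNA 0.2-0.5 mM strand in H2O/D2O 9:1. Myc22 in 25 mM KH2PO4, 70 mM KCl, 0.2 mM EDTA, pH 7.0; c-kit2 T12/T21 in 5 mM KH2PO4, 20 mM KCl, 0.2 mM EDTA, pH 6.8. Ligand in DMSO-d6 added stepwise into the tube; imino proton shifts followed.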

The nature of data set [6]: Binding affinity to synthetic telomere 23 G-quadruplex DNA assessed as change in melting temperature at 4 mol equiv in presence of 100 mM KCl buffer by circular dichroism spectroscopic analysis. The procedure, abridged:
as §1
A general note: CD spectra are sensitive to the conformation of chiral molecules.

Data set [7] can be described thus: Effect on synthetic telomere 26 G-quadruplex DNA topology at 4 mol equiv by circular dichroism spectroscopic analysis. In short, it runs like this:
(§3)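 CD spectra at 20 °C, 230-360 nm, 3 scans averaged, baseline subtracted; 10 µM G4 or 15 µM duplex in potassium- or lithium-phosphate pH 7.0 buffers with 100 mM KCl (c-kit2, c-myc: 5 mM potassium phosphate, 20 mM KCl); ligand 4 molar equiv added to folded DNA from 6 mM DMSO stock.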

Data set [8] can be described thus: Effect on synthetic c-KIT1 G-quadruplex DNA topology at 4 mol equiv by circular dichroism spectroscopic analysis. In short, it runs like this:
as §3

Data set [9] can be described thus: Binding affinity to human 5'-FAM/3'-TAMRA labeled telomere 21 parallel G-quadruplex DNA (unknown origin) assessed as change in melting temperature at 4:1 ligand:DNA ratio in presence of 100 mM KCl buffer by FRET assay. In short, it runs like this: as §2
A short description of data set [10]: Ratio of IC50 for human U2OS cells to stabilization of nuclear G-quadruplex DNA in human U2OS cells.
A short description of data set [11]: Effect on synthetic self-complementary DNA 12-mer duplex topology at 4 mol equiv in presence of K+ ions by circular dichroism spectroscopic analysis. The procedure, abridged: as §3
A short description of data set [12]: Binding affinity to synthetic c-KIT2 G-quadruplex DNA assessed as increase in thermal stability in presence of 20 mM KCl buffer by circular dichroism spectroscopic analysis. The procedure, abridged:
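CD melting in 5 mM potassium phosphate, 20 mM KCl, 10 µM folded G4, heated 20-100 °C at 1 °C/min; ligand:DNA ratios 1:1, 2:1 and 4:1 compared; Tm from curve fit.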

The nature of data set [13]: Binding affinity to synthetic c-KIT1 G-quadruplex DNA assessed as change in melting temperature at 4 mol equiv in presence of 100 mM KCl buffer by circular dichroism spectroscopic analysis. In short, it runs like this:
as §1

On to `Br.O=Cc1c(-c2ccccc2)nc2n1ccc1nc(-c3ccccc3)c(/C=N/NC3=NCCN3)n12`, for which the IC50 in [1] was 5.73 µM. Also, the ΔTm in data set [2] is -3 °C; in [3], 15 °C; in data set [6], -2.4 °C; in data set [9], 7 °C; in [13] it was 2.7 °C. Further, the values for the Activity entry in [4] and in data set [12] were “Non-toxic” and “Dose-dependent effect”, respectively. Further, the result in [5] was Active. Besides, the result in data set [7], in [8] and in data set [11] was inactive. In addition, in data set [10], the Ratio turned out to be 4.
